In publication PMC4955361 (Bioorganic & medicinal chemistry letters, 2016):

Tests used:
M5 [1] = biological target: T1, M5 (Homo sapiens, UniProt P08912); assay: Muscarinic receptor subtype selectivity, M5; assay type: cell-based; conditions: for selectivity versus M5: data not shown; for potency at M5 relative to M4: antagonist
T1 sequence (P08912 1-532): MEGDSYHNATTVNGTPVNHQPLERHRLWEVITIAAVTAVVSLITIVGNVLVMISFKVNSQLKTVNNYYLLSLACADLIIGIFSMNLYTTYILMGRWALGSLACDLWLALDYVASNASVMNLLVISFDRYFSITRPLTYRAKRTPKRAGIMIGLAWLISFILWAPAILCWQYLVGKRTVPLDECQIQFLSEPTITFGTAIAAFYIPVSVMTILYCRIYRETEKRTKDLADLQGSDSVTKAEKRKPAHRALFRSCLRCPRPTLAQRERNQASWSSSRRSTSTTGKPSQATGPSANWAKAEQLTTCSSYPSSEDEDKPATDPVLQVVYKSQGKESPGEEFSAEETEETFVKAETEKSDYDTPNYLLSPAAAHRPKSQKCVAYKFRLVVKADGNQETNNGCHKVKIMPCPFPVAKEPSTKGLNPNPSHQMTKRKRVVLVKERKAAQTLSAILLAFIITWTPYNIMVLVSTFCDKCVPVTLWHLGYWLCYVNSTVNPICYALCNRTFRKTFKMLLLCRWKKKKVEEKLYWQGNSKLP

M1 [2] = biological target: T2, M1 (Homo sapiens, UniProt P11229); assay: Muscarinic receptor subtype selectivity, M1; assay type: cell-based; conditions: for selectivity versus M1: data not shown; for potency at M1 relative to M4: antagonist
T2 sequence (P11229 1-460): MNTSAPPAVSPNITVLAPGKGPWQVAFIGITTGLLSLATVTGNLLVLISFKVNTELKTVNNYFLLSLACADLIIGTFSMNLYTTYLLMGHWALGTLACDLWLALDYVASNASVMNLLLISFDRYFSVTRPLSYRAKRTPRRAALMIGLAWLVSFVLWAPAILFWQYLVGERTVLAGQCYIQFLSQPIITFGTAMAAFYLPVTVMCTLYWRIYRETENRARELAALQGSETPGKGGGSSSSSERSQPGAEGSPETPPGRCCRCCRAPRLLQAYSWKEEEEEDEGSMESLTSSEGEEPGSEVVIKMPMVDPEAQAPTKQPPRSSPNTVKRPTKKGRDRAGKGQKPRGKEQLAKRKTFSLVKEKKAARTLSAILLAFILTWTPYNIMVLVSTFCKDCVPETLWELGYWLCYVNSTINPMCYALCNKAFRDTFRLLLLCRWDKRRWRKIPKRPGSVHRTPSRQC

M5 [3] = biological target: T1, M5; assay: Built-in HTS counterscreen, human M5; assay type: cell-based
human M4 = biological target: T3, human M4 (Homo sapiens, UniProt P08173); assay type: cell-based; conditions: read-out: % ACh Max ± SEM
T3 sequence (P08173 1-479): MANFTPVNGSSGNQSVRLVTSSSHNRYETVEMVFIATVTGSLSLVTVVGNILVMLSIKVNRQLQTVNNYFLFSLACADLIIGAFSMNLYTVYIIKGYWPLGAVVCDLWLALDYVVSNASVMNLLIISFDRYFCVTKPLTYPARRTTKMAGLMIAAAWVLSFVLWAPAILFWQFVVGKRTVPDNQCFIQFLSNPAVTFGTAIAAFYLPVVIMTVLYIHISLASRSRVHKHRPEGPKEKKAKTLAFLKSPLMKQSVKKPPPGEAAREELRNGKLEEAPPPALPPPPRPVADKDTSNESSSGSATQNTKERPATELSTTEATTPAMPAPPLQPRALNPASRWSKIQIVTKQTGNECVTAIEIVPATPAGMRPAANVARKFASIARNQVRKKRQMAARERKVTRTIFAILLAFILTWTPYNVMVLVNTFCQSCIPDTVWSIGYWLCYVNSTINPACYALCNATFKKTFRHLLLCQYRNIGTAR
How it was run: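 Functional Ca2+ mobilization read-out in CHO cells co-expressing human M4 and the chimeric G protein Gqi5. Test compound is applied with a fixed ~EC20 concentration of acetylcholine. PAM potency is reported as EC50/pEC50 and efficacy as % of the acetylcholine maximum. Values are means of at least three independent determinations.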

[4] = Rat brain:plasma distribution; assay type: in vivo; conditions: in words
M1 [5] = biological target: T2, M1; assay: Built-in HTS counterscreen, human M1; assay type: cell-based
[6] = Intrinsic clearance in human hepatic microsomes; assay type: in vitro ADME; conditions: predicted hepatic clearance from in vitro intrinsic clearance
[7] = Intrinsic clearance in rat hepatic microsomes; assay type: in vitro ADME; conditions: predicted hepatic clearance from in vitro intrinsic clearance
CYP450 = CYP450 inhibition profile; assay type: in vitro ADME; conditions: in words
M3 = M3 (Homo sapiens, UniProt P20309); assay: Muscarinic receptor subtype selectivity, M3; assay type: cell-based; conditions: antagonist
M3, sequence (P20309 whole entry): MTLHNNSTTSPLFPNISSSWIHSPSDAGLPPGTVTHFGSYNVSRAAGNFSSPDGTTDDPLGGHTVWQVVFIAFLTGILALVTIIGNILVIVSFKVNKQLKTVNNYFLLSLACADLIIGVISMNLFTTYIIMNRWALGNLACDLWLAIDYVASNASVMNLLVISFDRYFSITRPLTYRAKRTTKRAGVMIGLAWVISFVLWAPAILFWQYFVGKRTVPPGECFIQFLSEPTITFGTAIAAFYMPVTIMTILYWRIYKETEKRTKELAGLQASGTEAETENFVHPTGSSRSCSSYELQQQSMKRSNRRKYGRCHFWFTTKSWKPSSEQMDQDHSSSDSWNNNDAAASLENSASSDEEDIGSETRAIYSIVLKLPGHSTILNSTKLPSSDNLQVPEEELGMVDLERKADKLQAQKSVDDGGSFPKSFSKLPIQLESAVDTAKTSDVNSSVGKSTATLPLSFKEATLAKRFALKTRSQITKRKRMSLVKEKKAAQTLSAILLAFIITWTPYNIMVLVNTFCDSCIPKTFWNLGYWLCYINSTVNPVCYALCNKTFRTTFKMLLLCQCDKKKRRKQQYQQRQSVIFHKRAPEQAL

M2 = biological target: T4, M2 (Homo sapiens, UniProt P08172); assay: Muscarinic receptor subtype selectivity, M2; assay type: cell-based; conditions: antagonist
T4 sequence (P08172 1-466): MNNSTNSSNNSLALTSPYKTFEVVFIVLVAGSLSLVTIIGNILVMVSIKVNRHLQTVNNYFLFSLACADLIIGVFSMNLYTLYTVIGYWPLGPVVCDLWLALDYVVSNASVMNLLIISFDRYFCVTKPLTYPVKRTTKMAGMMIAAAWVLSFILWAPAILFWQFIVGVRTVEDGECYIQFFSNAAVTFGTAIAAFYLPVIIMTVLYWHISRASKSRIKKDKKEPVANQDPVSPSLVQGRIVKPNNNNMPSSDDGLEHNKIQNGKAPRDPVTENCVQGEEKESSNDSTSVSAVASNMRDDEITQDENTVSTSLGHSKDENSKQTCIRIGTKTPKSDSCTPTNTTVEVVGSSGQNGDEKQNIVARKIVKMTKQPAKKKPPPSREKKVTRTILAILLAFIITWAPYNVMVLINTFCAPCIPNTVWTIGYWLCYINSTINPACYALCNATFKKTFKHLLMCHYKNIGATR

rats = conditions: by potentiation of receptor activation by endogenous acetylcholine; cited from earlier work
[8] = Metabolite identification; assay type: in vitro ADME; conditions: human hepatic microsomes, NADPH-dependent
[9] = Metabolite identification; assay type: in vitro ADME; conditions: rat hepatic microsomes, NADPH-dependent
rodent = conditions: cited from earlier work

Cc1sc2ncnc(N3CCC(C(=O)Nc4ccc(F)cc4Cl)CC3)c2c1C [10g]
selectivity versus M5 (M5 [1]): retaining selectivity | selectivity versus M1 (M1 [2]): retaining selectivity

Cc1sc2ncnc(N3CCC(C(=O)Nc4ccc(S(N)(=O)=O)cc4)CC3)c2c1C [compound 5]
activity on human M5 (M5 [3]): inactive | Emax (human M4): 91 ± 4% | CNS penetration [4]: not CNS penetrant | activity on human M1 (M1 [5]): inactive

Cc1sc2ncnc(N3CCC(C(=O)N4CCCC4)CC3)c2c1C [11a]
predicted CLhep, human [6]: 16 mL/min/kg | predicted CLhep, rat [7]: 67 mL/min/kg

CCCCN(c1ccc(C)nc1)C1CCN(c2ncnc3sc(C)c(C)c23)CC1 [compound 20]
potency at M5 relative to M4 (M5 [1]): similarly potent | CYP450 inhibition profile (CYP450): acceptable | potency at M3 relative to M4 (M3): similarly potent | potency at M1 relative to M4 (M1 [2]): similarly potent | potency at M2 relative to M4 (M2): similarly potent

COc1ccc(CNC(=O)c2sc3nc(C)cc(C)c3c2N)cc1 [VU0152100]
antipsychotic-like activity in rats (rats): displayed antipsychotic-like activity

Cc1ccc(OC2CCN(c3ncnc4sc(C)c(C)c34)CC2)cn1 [14b]
major metabolic route in human [8]: heteroatom (likely the thiophene sulfur) oxidation | predicted CLhep, human [6]: 20 mL/min/kg | major pathway of metabolism in rat [9]: hydroxylation of the 5,6-dimethyl moiety | predicted CLhep, rat [7]: 68 mL/min/kg

CCCN(c1ccc(C)nc1)C1CCN(c2ncnc3sc(C)c(C)c23)CC1 [compound 19]
potency at M5 relative to M4 (M5 [1]): similarly potent | CYP450 inhibition profile (CYP450): acceptable | potency at M3 relative to M4 (M3): similarly potent | potency at M1 relative to M4 (M1 [2]): similarly potent | potency at M2 relative to M4 (M2): similarly potent

Cc1sc2ncnc(N3CCC(C(=O)Nc4cc(Cl)ccc4Cl)CC3)c2c1C [10h]
selectivity versus M5 (M5 [1]): retaining selectivity | selectivity versus M1 (M1 [2]): retaining selectivity

Cc1sc2ncnc(N3CCC(C(=O)N4CC[C@H](F)C4)CC3)c2c1C [11b]
predicted CLhep, human [6]: 14 mL/min/kg | predicted CLhep, rat [7]: 68 mL/min/kg

Cc1nnc2sc(C(=O)NCc3ccc(S(=O)(=O)C(F)(F)F)cc3)c(N)c2c1C [VU0467154]
in vivo efficacy in rodent antipsychotic and cognition models (rodent): robust in vivo efficacy

Cc1ccc(OC2CCN(c3ncnc4ccc(F)cc34)CC2)cn1 [17b]
predicted CLhep, human [6]: 12 mL/min/kg | predicted CLhep, rat [7]: 50 mL/min/kg

Cc1sc2ncnc(N3CCC(C(=O)Nc4ccc(S(C)(=O)=O)cc4)CC3)c2c1C [10e]
selectivity versus M5 (M5 [1]): retaining selectivity | selectivity versus M1 (M1 [2]): retaining selectivity
